Measured values published in ChEMBL document CHEMBL4680062, “Structure-property studies of an imidazoquinoline chemotype with antitrypanosomal activity” (RSC Med Chem, 2020).

What was measured:
[1] = Intrinsic clearance in human liver microsomes by LC/MS/MS analysis; format: ADME, Microsome; conditions: read-out: CLH
[2] = 1-Octanol-aquoues buffer distribution coefficient, log D of compound at pH 7.4 by UPLC-MS based shake flask method; format: physicochemical; conditions: 1-octanol/aqueous buffer
[3] = Intrinsic clearance in Han Wistar rat hepatocytes assessed per million cells at 1 uM by LC/MS/MS analysis; format: ADME, cell-based, Hepatocyte; conditions: read-out: CLH
[4] = Half life in NMRI mouse at 10 mg/kg, ip measured up to 24 hrs by LC/MS/MS analysis; format: ADME, organism-based; conditions: in vivo
Outline: (§1)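 Female NMRI mice (n=3) dosed IP at a target of 10 mg/kg. Vehicle: 1% DMSO and 99% of a 20% Captisol solution in water. Drug levels measured in peripheral blood.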

[5] = Drug exposure in NMRI mouse blood at 10 mg/kg, ip measured after 4 hrs by LC/MS/MS analysis; format: ADME, organism-based; conditions: in vivo; outline: as §1
[6] = Ratio of drug level in brain to plasma in NMRI mouse at 10 mg/kg, ip measured up to 24 hrs by LC/MS/MS analysis; format: ADME, organism-based; conditions: brain and plasma, read-out: BPR
[7] = Drug exposure in NMRI mouse brain at 10 mg/kg, ip measured after 4 hrs by LC/MS/MS analysis; format: ADME, organism-based; conditions: in vivo
[8] = AUC in NMRI mouse at 10 mg/kg, ip measured up to 24 hrs by LC/MS/MS analysis; format: ADME, organism-based; set-up: route intraperitoneal, dose 10 mg/kg, time <=24; conditions: in vivo; outline: as §1
[9] = Cmax in NMRI mouse at 10 mg/kg, ip measured up to 24 hrs by LC/MS/MS analysis; format: ADME, organism-based; set-up: route intraperitoneal, dose 10 mg/kg, time <=24; conditions: in vivo; outline: as §1
[10] = Tmax in NMRI mouse at 10 mg/kg, ip measured up to 24 hrs by LC/MS/MS analysis; format: ADME, organism-based; conditions: in vivo; outline: as §1

Compound | microsomal CLint [1] [µL/min/mg] | logD [2] | hepatocyte CLint at 1 µM [3] [µL/min/1e6 cells] | half-life [4] [min] | Drug uptake [5] | Kp at 24 h [6] | Drug uptake [7] | AUC at 24 h [8] [ng·h/mL] | Cmax [9] [ng/mL] | Tmax [10] [min]
Cn1c(=O)n(C2CCNCC2)c2c3cc(-c4cn[nH]c4)ccc3ncc21 | 3 | 0.1 | 1 |  |  |  |  |  |  | 
Cn1c(=O)n(-c2ccc(C(C)(C)C#N)cc2)c2c3cc(-c4cn[nH]c4)ccc3ncc21 | 38 | 3 | 7.9 | 78 | Not Active | 0.026 | Not Active | 920 | 570 | 30
